According to ChEMBL document CHEMBL1933026, “Synthesis and biological evaluation of molecular probes based on the 9-methylstreptimidone derivative DTCM-glutarimide” (Bioorg Med Chem Lett, 2012):
In brackets after ≈: the same amount, converted by molar mass. Activity calls are given as the source filed them. The rule behind the calls is not given here.

Tests used:
RAW264.7 [1] = assay: Antiinflammatory activity in mouse RAW264.7 cells assessed as inhibition of LPS-induced NO production treated for 2 hrs before LPS challenge measured after 20 hrs by Griess method; assay type: functional, cell-based
Summary of the method: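 RAW264.7 macrophages grown in DMEM with 10% FBS, seeded at 1 × 10⁵ cells/ml and used next day. Pretreated with compound 2 h, then stimulated with LPS […] for 20 h. Nitrite in the medium read with Griess reagent.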

[2] = (§1) Cytotoxicity against LPS-induced mouse RAW264.7 cells treated 2 hrs before LPS challenge measured after 20 hrs by MTT assay; assay type: cell-based; settings: mouse, LPS-induced RAW264.7 cells; read-out: ED50
Summary of the method: (§2)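 RAW264.7 cells seeded at 1 × 10⁵ cells/ml and treated the next day with compound for 2 h, followed by LPS for 20 h. MTT solution then added and cells held 4 h at 37 °C in 5% CO₂. Viability read as absorbance at 570 nm.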

RAW264.7 [3] = assay: Antiinflammatory activity in mouse RAW264.7 cells assessed as inhibition of LPS-induced iNOS expression at 0.3 to 3 ug/ml treated 2 hrs before LPS challenge measured after 24 hrs by Western blotting; assay type: functional, cell-based
Summary of the method: (§3)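 RAW264.7 cells in DMEM with 10% FBS. Incubated with or without compound for 2 h, then stimulated with LPS 1 µg/ml for 24 h. Total cell lysates analysed for iNOS protein by Western blotting.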

RAW264.7 [4] = assay: Inhibition of LPS-induced NF-kappaB activation in mouse RAW264.7 cells at 10 ug/ml treated 2 hrs before LPS challenge measured after 30 mins by electrophoretic mobility shift assay; assay type: cell-based
Summary of the method: (§4)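 RAW264.7 cells pretreated 2 h, then stimulated with LPS for 30 min. Nuclear extracts prepared by the Andrews–Faller method. 5 µg protein incubated 20 min at RT with poly(dI-dC) and a ³²P-labelled NF-κB oligonucleotide in Tris-HCl pH 7.0 buffer with NaCl, EDTA, DTT, glycerol and NP-40. Complexes resolved on a 4% native polyacrylamide gel in TBE.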

RAW264.7 [5] = assay: Inhibition of LPS-induced NF-kappaB activation in mouse RAW264.7 cells at 3 ug/ml treated 2 hrs before LPS challenge measured after 30 mins by electrophoretic mobility shift assay; assay type: cell-based; summary of the method: as §4
RAW264.7 [6] = assay: as §1; assay type: cell-based; settings: Mus musculus, RAW264.7; summary of the method: as §2
RAW264.7 [7] = assay: Antiinflammatory activity in mouse RAW264.7 cells assessed as inhibition of LPS-induced iNOS expression at 1 to 10 ug/ml treated 2 hrs before LPS challenge measured after 24 hrs by Western blotting; assay type: functional, cell-based; summary of the method: as §3

Compound: O=C(CCCC[C@@H]1SC[C@@H]2NC(=O)N[C@@H]21)NCCCCCCCCCCCCNC(=O)CC1CC(=O)NC(=O)C1
- IC50 (RAW264.7 [1]): > 30 µg/mL
- CC50 at 20 h [2]: > 30 µg/mL

Compound: CCCCCCCCCCCCSC(=O)CC1CC(=O)NC(=O)C1
- inhibition (RAW264.7 [3]): Active
- inhibition (RAW264.7 [4]): inactive
- inhibition (RAW264.7 [5]): inactive

Compound: [N-]=[N+]=Nc1ccc(C(=O)NCCCCCCCCCCCCSC(=O)CC2CC(=O)NC(=O)C2)cc1
- IC50 (RAW264.7 [1]): 4.5 µg/mL (≈ 8.73 µM)
- CC50 at 20 h [2]: > 30 µg/mL
- IC50 (RAW264.7 [6]): > 30 µg/mL
- inhibition (RAW264.7 [7]): Active
- inhibition (RAW264.7 [4]): inactive
- inhibition (RAW264.7 [5]): inactive

Compound: O=C(CCCC[C@@H]1SC[C@@H]2NC(=O)N[C@@H]21)NCCSC(=O)CC1CC(=O)NC(=O)C1
- IC50 (RAW264.7 [1]): > 30 µg/mL
- CC50 at 20 h [2]: > 30 µg/mL

Compound: O=C(CCCC[C@@H]1SC[C@@H]2NC(=O)N[C@@H]21)NCCCCCCCCCCCCSC(=O)CC1CC(=O)NC(=O)C1
- IC50 (RAW264.7 [1]): 5 µg/mL (≈ 8.38 µM)
- CC50 at 20 h [2]: > 30 µg/mL
- IC50 (RAW264.7 [6]): > 30 µg/mL
- inhibition (RAW264.7 [7]): Active
- inhibition (RAW264.7 [4]): inactive
- inhibition (RAW264.7 [5]): inactive
